Reference: ChEMBL document CHEMBL4049426, “Identification of the Clinical Candidate (R)-(1-(4-Fluorophenyl)-6-((1-methyl-1H-pyrazol-4-yl)sulfonyl)-4,4a,5,6,7,8-hexahydro-1H-pyrazolo[3,4-g]isoquinolin-4a-yl)(4-(trifluoromethyl)pyridin-2-yl)methanone (CORT125134): A Selective Glucocorticoid Receptor (GR) Antagonist” (J Med Chem, 2017)
Calls of active or inactive are those of the source. No cut-off for these calls is given here.

Legend:
Rattus norvegicus [1] = assay: (§1) In vivo antagonist activity at glucocorticoid receptor in Sprague-Dawley rat cortisone model of exogenous Cushing's syndrome assessed as inhibition of plasma insulin levels at 30 mg/kg, po bid via gavage for 6 days pretreated for 12 hrs followed by cortisone 21-acetate treatment measured 24 hrs after last cortisone 21-acetate treatment; assay type: functional, organism-based
Summary of the method: (§2)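 Male Sprague Dawley rats (200-250g), 3-day vehicle baseline, groups of eight. Compound as suspension in DMSO:Tween 80:0.5% HPMC 10:0.1:89.9, oral gavage twice daily for 6 days; cortisone 21-acetate 30mg/kg s.c. daily in 1% methylcellulose. Tail-vein blood 24 h after last cortisone (12 h after last compound); glucose by clinical reagent, insulin by ultrasensitive rat ELISA.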

Rattus norvegicus [2] = assay: as §1, with “rat” for “rat cortisone model of exogenous Cushing's syndrome”, “reduction in cortisone-induced” for “inhibition of”, “glucose” for “insulin”; assay type: functional, organism-based; summary of the method: as §2
[3] = Oral bioavailability in Sprague-Dawley CD-1 rat plasma at 5 mg/kg administered through gavage measured up to 24 hrs by LC/MS analysis; assay type: ADME, organism-based
Summary of the method: (§3)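 Jugular-catheterized male Sprague Dawley CD-1 rats (220-250g). Oral arm: five rats, 5mg/kg gavage, 1mg/mL in DMSO:0.5% methylcellulose 10:90, 5mL/kg, sampled pre-dose and 0.25-24 h. i.v. arm: three rats, 1mg/kg, 0.5mg/mL in DMSO:PEG400:propylene glycol 10:45:45, sampled pre-dose and 0.08-24 h. Plasma by LC/MS.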

[4] = Cmax in monkey plasma at 20 mg/kg, po measured up to 24 hrs by LC/MS analysis; assay type: ADME, organism-based, Macaca mulatta; parameters: dose 20 mg/kg, route oral; details: rhesus monkey
Summary of the method: (§4)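 Monkey i.v./p.o. study: oral 20mg/kg in 10% DMSO, 0.1% Tween 80, 0.5% hydroxypropylmethylcellulose in water; i.v. dose 1mg/kg.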

Glucocorticoid receptor = target: T1, Glucocorticoid receptor (Homo sapiens, UniProt P04150); assay: Antagonist activity at glucocorticoid receptor in human HepG2 cells assessed as inhibition of dexamethasone-induced tyrosine amino transferase activity preincubated for 30 mins followed by dexamethasone addition measured after 20 hrs; assay type: cell-based
T1 sequence (P04150 whole entry): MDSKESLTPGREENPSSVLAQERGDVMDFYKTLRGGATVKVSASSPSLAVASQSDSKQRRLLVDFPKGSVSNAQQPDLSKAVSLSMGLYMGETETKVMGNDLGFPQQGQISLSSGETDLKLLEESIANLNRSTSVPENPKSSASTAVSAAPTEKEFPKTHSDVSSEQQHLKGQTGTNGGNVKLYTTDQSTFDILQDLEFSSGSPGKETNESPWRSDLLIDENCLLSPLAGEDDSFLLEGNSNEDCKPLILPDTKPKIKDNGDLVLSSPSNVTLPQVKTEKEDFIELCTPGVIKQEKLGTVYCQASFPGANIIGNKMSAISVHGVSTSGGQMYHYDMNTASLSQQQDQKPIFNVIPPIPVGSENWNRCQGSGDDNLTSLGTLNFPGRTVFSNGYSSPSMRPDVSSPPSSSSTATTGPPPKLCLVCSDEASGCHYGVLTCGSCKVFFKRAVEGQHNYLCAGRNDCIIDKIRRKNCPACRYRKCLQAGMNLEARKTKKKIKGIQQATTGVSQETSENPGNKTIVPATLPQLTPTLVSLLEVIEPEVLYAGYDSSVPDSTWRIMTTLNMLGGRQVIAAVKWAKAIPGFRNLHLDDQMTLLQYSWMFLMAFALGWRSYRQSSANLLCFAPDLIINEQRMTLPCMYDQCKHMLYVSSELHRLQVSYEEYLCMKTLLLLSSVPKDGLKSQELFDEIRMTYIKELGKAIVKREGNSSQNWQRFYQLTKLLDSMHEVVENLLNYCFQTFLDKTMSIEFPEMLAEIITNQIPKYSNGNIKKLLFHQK

[5] = Cmax in Sprague-Dawley CD-1 rat plasma at 3 mg/kg, po administered as cassette dose via gavage measured up to 24 hrs by LC/MS analysis; assay type: ADME, organism-based; parameters: dose 3 mg/kg, route oral
Summary of the method: (§5)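 Three male Sprague Dawley CD-1 rats (220-250g) with jugular vein catheters; three test compounds plus a reference dosed together by oral gavage, 3mg/kg each, in DMSO:0.5% methylcellulose 10:90 (0.6mg/mL per compound), 5mL/kg. Plasma sampled pre-dose and at 0.25, 0.5, 1, 2, 4, 6, 8, 24 h; LC/MS.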

[6] = AUC in Sprague-Dawley CD-1 rat plasma at 3 mg/kg, po administered as cassette dose via gavage measured up to 24 hrs by LC/MS analysis; assay type: ADME, organism-based; parameters: time < 24 hr, dose 3 mg/kg, route oral; summary of the method: as §5
[7] = Oral bioavailability in monkey plasma at 20 mg/kg measured up to 24 hrs by LC/MS analysis; assay type: ADME, organism-based, Macaca mulatta; details: rhesus monkey; summary of the method: as §4
[8] = AUC in monkey plasma at 20 mg/kg, po measured up to 24 hrs by LC/MS analysis; assay type: ADME, organism-based, Macaca mulatta; parameters: dose 20 mg/kg, time < 24 hr, route oral; details: rhesus monkey; summary of the method: as §4
[9] = AUC in Sprague-Dawley CD-1 rat plasma at 5 mg/kg, po administered through gavage measured up to 24 hrs by LC/MS analysis; assay type: ADME, organism-based; parameters: dose 5 mg/kg, time < 24 hr, route oral; summary of the method: as §3
[10] = Cmax in Sprague-Dawley CD-1 rat plasma at 5 mg/kg, po administered through gavage measured up to 24 hrs by LC/MS analysis; assay type: ADME, organism-based; parameters: dose 5 mg/kg, route oral; summary of the method: as §3

| SMILES | inhibition (Rattus norvegicus [1]) | inhibition (Rattus norvegicus [2]) | bioavailability [3] | Cmax [4] | Ki (Glucocorticoid receptor) | Cmax [5] | AUC at 24 h [6] | bioavailability [7] | AUC at 24 h [8] | AUC at 24 h [9] | Cmax [10] |
| --- | --- | --- | --- | --- | --- | --- | --- | --- | --- | --- | --- |
| CC#C[C@]1(O)CC[C@H]2[C@@H]3CCC4=CC(=O)CCC4=C3[C@@H](c3ccc(N(C)C)cc3)C[C@@]21C | Active | Active |  |  |  |  |  |  |  |  |  |
| Cn1nccc1S(=O)(=O)N1CCC2=Cc3c(cnn3-c3ccc(F)cc3)C[C@]2(C(=O)c2cc(C(F)(F)F)ccn2)C1 |  |  | 62% | 16 ng/mL | 11 nM | 239 ng/mL | 967 ng·h/mL | 1% | 217 ng·h/mL | 1560 ng·h/mL | 528 ng/mL |
